Assay results gathered from unrelated publications.
BRD1 bromodomain: Bromodomain-containing protein 1, bromodomain (BRD1, Homo sapiens, UniProt O95696)

Compound	target	assay	system	setting	measurement	result
NS(=O)(=O)c1ccc(Nc2nc(-c3ccc(F)cc3)c3ccccc3n2)cc1	BRD1 bromodomain	binding, competition with immobilised ligand	–	1 µM	remaining binding	2%
CCCOc1ccc(OC)c(F)c1C(=O)c1ccc(C(=O)N[C@@H]2CNC[C@H]2NC(=O)c2ccc3[nH]ncc3c2)cc1	Abl2 (Mus musculus, UniProt Q4JIM5)	enzyme activity, inhibitor	–	10 µM	remaining activity	87%
O=C(O)C(=O)Cc1ccccc1	D-dopachrome decarboxylase (Homo sapiens, UniProt P30046)	enzyme activity, substrate	–	–	Km	2400 µM
COc1cc(Cl)c(C(=O)N[C@@H](CN[C@H]2CC[C@@H](N)CC2)Cc2ccc(C#N)cc2)cc1-c1ccc(CN[C@H](C)c2ccc(C)cc2)o1	Eukaryotic translation initiation factor 2-alpha kinase 1 (EIF2AK1, Homo sapiens, UniProt Q9BQI3)	enzyme activity, inhibitor	–	1 µM	remaining activity	93%
O=C(c1ccc(F)cc1)N(Cc1ccccc1)C1CCCCC1	Estrogen receptor (ESR1, Homo sapiens, UniProt P03372)	cell-free assay	–	10 µM	inhibition	32%
C=C(C)[C@@H]1CCC(C)=C[C@H]1c1c(O)cc(CCCCC)cc1O	Polyunsaturated fatty acid lipoxygenase ALOX12 (ALOX12, Homo sapiens, UniProt P18054)	enzyme activity in cells, inhibitor	PMNL	10 µM	remaining activity	131%
Oc1ccc(-c2nc(-c3ccncc3)c(-c3ccc(F)cc3)[nH]2)cc1	BRD1 bromodomain	thermal stability, DSF	–	10 µM	ΔTm	0.46 °C
Cc1ccc(C(=O)Nc2ccc(CN3CCN(C)CC3)c(C(F)(F)F)c2)cc1C#Cc1cnc2cccnn12	Hormonally up-regulated neu tumor-associated kinase (HUNK, Homo sapiens, UniProt P57058)	enzyme activity, inhibitor	–	23.5 nM	remaining activity	94%
Nc1ncnc2occ(-c3ccc(NC(=O)Nc4cc(C(F)(F)F)ccc4F)cc3)c12	Phosphatidylinositol 3-kinase catalytic subunit type 3 (PIK3C3, Homo sapiens, UniProt Q8NEB9)	cell-free assay	–	20 µM	remaining signal	73%
CCOCc1nc(O)c(-c2nnc(Cc3ccc(Cl)cn3)o2)c(O)c1-c1c(OC)cccc1OC	Apelin receptor (APLNR, Homo sapiens, UniProt P35414)	binding, radioligand	–	–	kon	5.17e+06 M⁻¹ s⁻¹
O=c1c(O[C@@H]2O[C@H](CO)[C@@H](O)[C@H](O)[C@H]2O)c(-c2ccc(O)c(O)c2)oc2cc(O)cc(O)c12	Sucrase-isomaltase, intestinal (Si, Rattus norvegicus, UniProt P23739)	enzyme activity, inhibitor	–	50 µg/mL	inhibition	30.8%
Cn1c2c(c3ccc(Cl)c(Cl)c31)C(C#N)C(C)(C)NC2=O (stereo not drawn)	Rhodopsin kinase GRK1 (GRK1, Homo sapiens, UniProt Q15835)	thermal stability, DSF	–	10 µM	ΔTm	2.7 °C
